This passage reports Ki and IC50 results from ChEMBL document CHEMBL1129480, “Design and synthesis of 1-aminocycloalkane-1-carboxylic acid-substituted deltorphin analogues: unique delta and mu opioid activity in modified peptides” (J Med Chem, 1996).

In test [1] the target is Mu-type opioid receptor (Rattus norvegicus, UniProt P33535). Briefly: Displacement of [3H]DAGO (1.28 nM) from Opioid receptor mu 1. A digest of the protocol: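 Rat brain synaptosomal membranes, preincubated, in 50 mM HEPES pH 7.5, 5 mM MgCl2, glycerol, protease inhibitors with [3H]DAGO for 120 min at 22-23 °C. Baseline set with 2 µM unlabeled peptide. Filtration, washes with ice-cold buffer containing 0.01% BSA or lactalbumin. Duplicates over 6-14 concentrations spanning 1000-fold, or triplicates with 25-35 concentrations fitted to one- or two-site models. Ki from IC50 by Cheng-Prusoff.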

In test [2] the target is Delta-type opioid receptor (Rattus norvegicus, UniProt P33533). Nature of the test: Displacement of [3H]DPDPE (0.63 nM) from Opioid receptor delta 1. A digest of the protocol:
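Rat brain synaptosomal membranes, preincubated, incubated with [3H]DPDPE in 50 mM HEPES pH 7.5, 5 mM MgCl2, glycerol, protease inhibitors, 120 min at 22-23 °C. Nonspecific baseline from 2 µM unlabeled peptide. Filtered, washed with ice-cold buffer plus 0.01% BSA or lactalbumin. Duplicates, 6-14 concentrations over 1000-fold, or triplicates with 25-35 concentrations for one/two-site fits. Ki via Cheng-Prusoff.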

The target of test [3] is Delta-type opioid receptor (Mus musculus, UniProt P32300). Nature of the test: Inhibitory activity against Opioid receptor delta 1 of mouse vas deferens (MVD). It counts as tissue-based.
Test [4] has as its target Mu-type opioid receptor (Cavia porcellus, UniProt P97266). Briefly: Compound was evaluated for its inhibitory activity towards Opioid receptor mu 1 of guinea pig ileum (GPI). It counts as tissue-based. An outline of the steps: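 Guinea pig ileum segment (2-3 cm) in 20 mL organ bath with 70 µM hexamethonium bromide and 0.125 µM mepyramine maleate, 95% O2/5% CO2, 36 °C. Transmural stimulation, 0.5 ms square pulses at 0.1 Hz, 1.5× maximal-twitch voltage (~30 V). Dose-response curves against reference agonists (dermorphin or morphine). IC50 as mean ± SE of four independent experiments.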

By Ki is commonly meant a measure of affinity in units of concentration, obtained from inhibition or displacement. Higher therefore signals lower affinity. What is called IC50 is the concentration that inhibits the measured activity by half.

Square brackets hold non-standard residues; d marks the D form. Peptide text beside a SMILES is read from it. Ac6c = NC1(C(=O)O)CCCCC1; Ac5c = NC1(C(=O)O)CCCC1; Ac3c = NC1(C(=O)O)CC1

Delta-type opioid receptor (Rattus norvegicus, UniProt P33533), sequence (P33533 whole entry): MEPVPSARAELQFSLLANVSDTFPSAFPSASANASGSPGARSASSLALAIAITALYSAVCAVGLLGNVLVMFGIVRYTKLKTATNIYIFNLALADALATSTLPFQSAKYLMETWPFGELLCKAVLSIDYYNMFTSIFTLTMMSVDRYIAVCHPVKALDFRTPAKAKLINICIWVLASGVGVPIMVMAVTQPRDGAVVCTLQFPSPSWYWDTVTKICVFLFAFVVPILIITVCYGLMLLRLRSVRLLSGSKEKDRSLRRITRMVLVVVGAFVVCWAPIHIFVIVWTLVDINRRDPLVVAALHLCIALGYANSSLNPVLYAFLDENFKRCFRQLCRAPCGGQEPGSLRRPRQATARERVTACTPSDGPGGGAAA
Delta-type opioid receptor (Mus musculus, UniProt P32300), sequence (P32300 whole entry): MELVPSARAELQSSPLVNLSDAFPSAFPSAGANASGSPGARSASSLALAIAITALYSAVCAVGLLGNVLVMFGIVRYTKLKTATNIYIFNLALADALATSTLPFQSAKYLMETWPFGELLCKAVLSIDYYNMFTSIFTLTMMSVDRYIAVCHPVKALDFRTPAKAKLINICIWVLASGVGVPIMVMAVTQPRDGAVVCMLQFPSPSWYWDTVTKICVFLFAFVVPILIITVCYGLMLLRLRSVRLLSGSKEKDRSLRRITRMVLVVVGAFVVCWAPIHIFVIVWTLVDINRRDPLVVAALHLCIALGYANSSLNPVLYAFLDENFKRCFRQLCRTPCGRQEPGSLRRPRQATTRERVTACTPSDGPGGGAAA
Mu-type opioid receptor (Rattus norvegicus, UniProt P33535), sequence (P33535 whole entry): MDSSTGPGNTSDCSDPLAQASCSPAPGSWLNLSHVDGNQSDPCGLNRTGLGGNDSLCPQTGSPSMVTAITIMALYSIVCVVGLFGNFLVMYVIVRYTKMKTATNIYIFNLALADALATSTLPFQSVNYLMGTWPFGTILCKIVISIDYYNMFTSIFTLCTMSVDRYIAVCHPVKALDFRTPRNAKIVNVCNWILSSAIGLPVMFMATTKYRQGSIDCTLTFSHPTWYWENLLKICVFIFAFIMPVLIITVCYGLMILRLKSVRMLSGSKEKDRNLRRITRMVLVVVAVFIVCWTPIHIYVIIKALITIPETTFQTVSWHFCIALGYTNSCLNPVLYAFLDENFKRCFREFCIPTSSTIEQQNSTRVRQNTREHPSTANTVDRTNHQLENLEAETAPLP
Mu-type opioid receptor (Cavia porcellus, UniProt P97266), sequence (P97266 whole entry): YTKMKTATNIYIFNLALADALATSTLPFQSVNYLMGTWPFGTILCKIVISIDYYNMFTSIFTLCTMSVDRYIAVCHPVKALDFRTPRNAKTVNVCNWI

For the compound `CC(C)[C@H](NC(=O)[C@@H](NC(=O)C1(NC(=O)[C@H](Cc2ccccc2)NC(=O)[C@H](C)NC(=O)[C@@H](N)Cc2ccc(O)cc2)CC1)C(C)C)C(=O)NCC(N)=O` (H-YAF[Ac3c]VVG-NH2), the Ki was determined as 0.00027 µM at Mu-type opioid receptor [1] and 0.054 nM in test [2]. The IC50 in test [3] stood at 0.43 nM; on Mu-type opioid receptor [4], 15 nM.

Consider `CC(C)[C@H](NC(=O)[C@@H](NC(=O)C1(NC(=O)[C@H](Cc2ccccc2)NC(=O)[C@H](C)NC(=O)[C@@H](N)Cc2ccc(O)cc2)CCCC1)C(C)C)C(=O)NCC(N)=O` (H-YAF[Ac5c]VVG-NH2), for which the Ki worked out at 0.00058 µM on Mu-type opioid receptor [1] and 0.054 nM in test [2]. In addition, the IC50 in test [3] was 0.19 nM; against Mu-type opioid receptor [4] it was 140 nM.

On to `CC(C)[C@H](NC(=O)[C@@H](NC(=O)C1(NC(=O)[C@H](Cc2ccccc2)NC(=O)[C@H](C)NC(=O)[C@@H](N)Cc2ccc(O)cc2)CCCCC1)C(C)C)C(=O)NCC(N)=O` (H-YAF[Ac6c]VVG-NH2), for which the Ki was 0.00245 µM at Mu-type opioid receptor [1] and 0.045 nM in test [2]. Further, the concentration for half-maximal inhibition (IC50) was determined as 0.52 nM in test [3] and 558 nM on Mu-type opioid receptor [4].

Turning to `CC(C)[C@H](NC(=O)[C@H](CC(=O)O)NC(=O)C1(NC(=O)[C@H](C)NC(=O)[C@@H](N)Cc2ccc(O)cc2)CC1)C(=O)N[C@H](C(=O)NCC(N)=O)C(C)C` (H-YA[Ac3c]DVVG-NH2), the inhibition constant Ki at Mu-type opioid receptor [1] turned out to be 10.2 µM; in test [2] it was 19 nM. Besides, the IC50 in test [3] was 458 nM; on Mu-type opioid receptor [4] it was over 10000 nM.

On to `CC(C)[C@H](NC(=O)[C@H](CC(=O)O)NC(=O)C1(NC(=O)[C@H](C)NC(=O)[C@@H](N)Cc2ccc(O)cc2)CCCC1)C(=O)N[C@H](C(=O)NCC(N)=O)C(C)C` (H-YA[Ac5c]DVVG-NH2), for which the Ki worked out at 6.82 µM at Mu-type opioid receptor [1] and 15.4 nM in test [2]. Also, the IC50 is 1640 nM in test [3] and over 10000 nM at Mu-type opioid receptor [4].

On to `CC(C)[C@H](NC(=O)[C@H](CC(=O)O)NC(=O)C1(NC(=O)[C@H](C)NC(=O)[C@@H](N)Cc2ccc(O)cc2)CCCCC1)C(=O)N[C@H](C(=O)NCC(N)=O)C(C)C` (H-YA[Ac6c]DVVG-NH2), for which the inhibitory constant (Ki) worked out at 5.46 µM on Mu-type opioid receptor [1] and 3.28 nM in test [2]. Besides, the half-inhibitory concentration (IC50) in test [3] is 540 nM; against Mu-type opioid receptor [4] it was over 10000 nM.

Turning to `CC(C)[C@H](NC(=O)[C@H](CC(=O)O)NC(=O)C1(NC(=O)[C@@H](N)Cc2ccc(O)cc2)CCCCC1)C(=O)N[C@H](C(=O)NCC(N)=O)C(C)C` (H-Y[Ac6c]DVVG-NH2), the inhibition constant Ki came to 441 µM on Mu-type opioid receptor [1] and 5260 nM in test [2].

`CC(C)[C@H](NC(=O)[C@H](CC(=O)O)NC(=O)[C@H](Cc1ccccc1)NC(=O)C1(NC(=O)[C@@H](N)Cc2ccc(O)cc2)CCCCC1)C(=O)N[C@H](C(=O)NCC(N)=O)C(C)C` (H-Y[Ac6c]FDVVG-NH2): the inhibitory constant (Ki) at Mu-type opioid receptor [1] was found to be 3.11 µM; in test [2], 2.48 nM.

On to `CC(C)[C@H](NC(=O)[C@H](CC(=O)O)NC(=O)C1(NC(=O)C2(NC(=O)[C@@H](N)Cc3ccc(O)cc3)CCCCC2)CCCCC1)C(=O)N[C@H](C(=O)NCC(N)=O)C(C)C` (H-Y[Ac6c][Ac6c]DVVG-NH2), for which the Ki came to 14.8 µM at Mu-type opioid receptor [1] and 87.8 nM in test [2].

On to `CC(C)[C@H](NC(=O)[C@H](CC(=O)O)NC(=O)[C@H](Cc1ccccc1)NC(=O)[C@@H](C)NC(=O)[C@@H](N)Cc1ccc(O)cc1)C(=O)N[C@H](C(=O)NCC(N)=O)C(C)C` [DELTORPHIN C], for which the Ki at Mu-type opioid receptor [1] came to 0.147 µM; in test [2] it was 0.15 nM. In addition, half-maximal inhibition on Mu-type opioid receptor [4] (IC50) was put at 337 nM.
